ChEMBL document CHEMBL1142312, “Anti-Plasmodium activity of tetrazolium salts” (Bioorg Med Chem, 2008)
pIC50: −log10 of the molar value.

Assays:
[1] = test system: Plasmodium falciparum; assay: Antimalarial activity against Plasmodium falciparum in LDH reporter assay; type: functional, organism-based; conditions: Plasmodium falciparum
Method in brief: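 P. falciparum line ItG cultured in O+ human erythrocytes in RPMI-1640 with 10% human serum and 50 μM hypoxanthine. Twofold serial dilutions from 10 mg/mL DMSO stock, 2% hematocrit, 2% parasitemia. Incubated 72 h at 37 °C under 95% N2/3% CO2/2% O2. Parasite LDH assay read at 650 nm after 1 h. IC50 by non-linear regression, mean ± SE of four determinations.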

[2] = Toxicity in CHO cells; type: cell-based, Cricetulus griseus; conditions: Chinese hamster (Cricetulus griseus), CHO cells
Method in brief: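 CHO cells grown to 50% confluency in RPMI-1640 with 10% fetal calf serum, 25 mM Hepes and gentamicin. Serial dilutions made from a 10 mg/mL DMSO stock; DMSO-only controls. After 48 h, MTT (10 mg/mL in medium) added for 1 h, then DMSO added and absorbance read at 650 nm. IC50 by non-linear regression of dose–response; mean ± SE of four determinations.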

[3] = Ratio of IC50 for CHO cells to IC50 for Plasmodium falciparum; type: functional

pIC50 [1]	SMILES	pIC50 [2]	Ratio IC50 [3]
5.54	[Cl-].c1ccc(-c2ccc(-n3nc(-c4cccc5ccccc45)n[n+]3-c3ccccc3)cc2)cc1	5.05	3.1
6.10	COc1ccc(-n2nc(-c3ccccc3)n[n+]2-c2ccccc2)cc1.[Cl-]	5.19	8.1
5.05	O=[N+]([O-])c1ccc(-[n+]2nc(-c3ccc(OCc4ccccc4)cc3)nn2-c2ccccc2)cc1.[Cl-]	5.36	0.5
6.40	COc1ccc(-n2nc(-c3ccc(-c4ccccc4)cc3)n[n+]2-c2ccc(Cl)cc2)cc1.[Cl-]	4.92	30
6.54	COc1ccc(-n2nc(-c3ccc(OCc4ccccc4)cc3)n[n+]2-c2cccc(Cl)c2)cc1.[Cl-]	4.80	55.2
6.08	Fc1ccc(-[n+]2nc(-c3cccc4ccccc34)nn2-c2ccccc2)cc1.[Cl-]	4.49	38.6
6.37	COc1ccc(-[n+]2nc(-c3ccc(-c4ccccc4)cc3)nn2-c2ccccc2)cc1.[Cl-]	4.72	44.2
6.58	[Cl-].c1ccc(COc2ccc(-n3nc(-c4ccc(-c5ccccc5)cc4)n[n+]3-c3ccccc3)cc2)cc1	5.77	6.5
6.59	COc1cc(-c2nn(-c3ccccc3)[n+](-c3ccccc3)n2)ccc1OCc1ccccc1.[Cl-]	5.33	18.1
5.89	Clc1cccc(-n2nc(-c3ccc(OCc4ccccc4)cc3)n[n+]2-c2cccc(Cl)c2)c1.[Cl-]	4.68	16.2
6.70	[Cl-].c1ccc(COc2ccc(-n3nc(-c4ccccc4)n[n+]3-c3ccccc3)cc2)cc1	4.43	185
6.08	Clc1cccc(-[n+]2nc(-c3ccccc3)nn2-c2ccccc2)c1.[Cl-]	5.20	7.5
5.21	[Cl-].c1ccc(-n2nc(C3CCCCC3)n[n+]2-c2ccccc2)cc1	4.60	4
6.49	COc1ccc(-n2nc(-c3ccc(OCc4ccccc4)cc3)n[n+]2-c2ccccc2)cc1.[Cl-]	5.05	28.1
6.99	[Cl-].c1ccc(COc2ccc(-c3nn(-c4ccccc4)[n+](-c4ccccc4)n3)cc2)cc1	5.38	40.8
5.94	Clc1ccc(-[n+]2nc(-c3ccc(OCc4ccccc4)cc3)nn2-c2ccccc2)cc1.[Cl-]	5.34	4
5.66	Fc1cccc(-[n+]2nc(-c3ccccc3)nn2-c2ccccc2)c1.[Cl-]	4.44	16.4
5.47	CCCCCCc1nn(-c2ccccc2)[n+](-c2ccccc2)n1.[Br-]	4.68	6.2
5.14	COc1cc(-c2nn(-c3ccccc3)[n+](-c3ccc([N+](=O)[O-])cc3)n2)cc(OC)c1OC(C)=O.[Cl-]	4.72	2.6
5.49	COc1cc(-c2nn(-c3ccccc3)[n+](-c3cccc(F)c3)n2)ccc1OCc1ccccc1.[Cl-]	5.19	2
5.66	COc1cc(-c2nn(-c3ccccc3)[n+](-c3ccccc3F)n2)ccc1OCc1ccccc1.[Cl-]	5.57	1.2
6.38	Fc1cccc(-[n+]2nc(-c3ccc(OCc4ccccc4)cc3)nn2-c2ccccc2)c1.[Cl-]	5.37	10.2
5.00	O=[N+]([O-])c1ccc(-[n+]2nc(-c3ccc(Br)cc3)nn2-c2ccccc2)cc1.[Cl-]	5.15	0.7
5.60	CCCCCCCCCCCOc1cccc(-c2nn(-c3ccccc3)[n+](-c3ccccc3)n2)c1.[Cl-]	5.30	2
6.59	Fc1cccc(-[n+]2nc(-c3ccc(-c4ccccc4)cc3)nn2-c2ccccc2)c1.[Cl-]	5.31	18.8
5.43	COc1ccc(-c2nn(-c3ccccc3)[n+](-c3ccc([N+](=O)[O-])cc3)n2)cc1.[Cl-]	5.22	1.6
6.09	Fc1ccc(-[n+]2nc(-c3ccc(-c4ccccc4)cc3)nn2-c2ccccc2)cc1.[Cl-]	5.39	5.1

pIC50 [1]	SMILES	pIC50 [2]	Ratio IC50 [3]
6.39	Clc1ccc(-[n+]2nc(-c3ccc(-c4ccccc4)cc3)nn2-c2ccccc2)cc1.[Cl-]	4.80	39
6.64	[Cl-].c1ccc(-c2ccc(-c3nn(-c4ccccc4)[n+](-c4ccccc4)n3)cc2)cc1	5.15	30.4
7.00	Clc1cccc(-[n+]2nc(-c3ccccc3)nn2-c2ccc(OCc3ccccc3)cc2)c1.[Cl-]	4.85	140
6.03	Fc1ccc(-[n+]2nc(-c3ccccc3)nn2-c2ccccc2)cc1.[Cl-]	4.41	41.9
4.85	O=[N+]([O-])c1ccc(-c2nn(-c3ccccc3)[n+](-c3ccccc3)n2)cc1.[Cl-]	4.51	2.2
6.30	Clc1cccc(-n2nc(-c3ccccc3)n[n+]2-c2cccc(Cl)c2)c1.[Cl-]	4.44	72
6.33	Fc1ccc(-[n+]2nc(-c3ccc(OCc4ccccc4)cc3)nn2-c2ccccc2)cc1.[Cl-]	4.80	34
5.77	COc1ccc(-n2nc(-c3ccc(-c4ccccc4)cc3)n[n+]2-c2ccc(F)cc2)cc1.[Cl-]	4.72	11.2
–	COc1cc(-c2ccc(-n3nc(-c4ccc([N+](=O)[O-])cc4)n[n+]3-c3ccc([N+](=O)[O-])cc3)c(OC)c2)ccc1-n1nc(-c2ccc([N+](=O)[O-])cc2)n[n+]1-c1ccc([N+](=O)[O-])cc1	5.89	–
6.34	Clc1cccc(-c2nn(-c3ccccc3)[n+](-c3ccccc3)n2)c1.[Cl-]	4.37	93.5
3.99	CC(C)c1nn(-c2ccccc2)[n+](-c2ccccc2)n1.[Br-]	3.42	3.7
6.41	Fc1ccccc1-[n+]1nc(-c2ccccc2)nn1-c1ccccc1.[Cl-]	4.36	112.8
6.94	Clc1cccc(-[n+]2nc(-c3ccc(-c4ccccc4)cc3)nn2-c2ccccc2)c1.[Cl-]	5.00	87
6.82	[Cl-].c1ccc(-c2nn(-c3ccccc3)[n+](-c3cccc4ccccc34)n2)cc1 [TETRAZOLIUM VIOLET]	4.82	100
6.44	Fc1ccccc1-[n+]1nc(-c2ccc(-c3ccccc3)cc2)nn1-c1ccccc1.[Cl-]	5.10	22.2
5.40	CCCCCCCCCCCOc1ccc(-c2nn(-c3ccccc3)[n+](-c3ccccc3)n2)cc1.[Cl-]	6.40	0.1
5.42	COc1cc(-c2nn(-c3ccccc3)[n+](-c3ccc(Cl)cc3)n2)ccc1OCc1ccccc1.[Cl-]	4.49	8.4
6.85	Fc1ccccc1-[n+]1nc(-c2ccc(OCc3ccccc3)cc2)nn1-c1ccccc1.[Cl-]	5.10	57.1
6.22	Brc1cccc(-[n+]2nc(-c3ccccc3)nn2-c2ccccc2)c1.[Cl-]	5.19	10.7
6.46	[Cl-].c1ccc(-n2nc(-c3cccc4ccccc34)n[n+]2-c2ccccc2)cc1	5.62	6.9
6.16	COc1cc(-c2nn(-c3ccccc3)[n+](-c3cccc(Cl)c3)n2)ccc1OCc1ccccc1.[Cl-]	5.10	11.6
6.64	[Cl-].c1ccc(COc2ccc(-c3nn(-c4ccc(OCc5ccccc5)cc4)[n+](-c4ccccc4)n3)cc2)cc1	6.02	4.2
6.20	Clc1ccc(-[n+]2nc(-c3ccccc3)nn2-c2ccccc2)cc1.[Cl-]	4.41	61.9
5.42	COc1cc(-c2ccc(-n3nc(-c4ccccc4)n[n+]3-c3ccccc3)c(OC)c2)ccc1-n1nc(-c2ccccc2)n[n+]1-c1ccccc1 [TETRAZOLIUM BLUE CHLORIDE]	< 4.00	–
6.40	Brc1cccc(-[n+]2nc(-c3ccc(OCc4ccccc4)cc3)nn2-c2ccccc2)c1.[Cl-]	5.09	20.3
6.46	[Cl-].[Cl-].c1ccc(-c2nn(-c3ccccc3)[n+](-c3ccc(-c4ccc(-[n+]5nc(-c6ccccc6)nn5-c5ccccc5)cc4)cc3)n2)cc1 [NEOTETRAZOLIUM CHLORIDE]	4.96	31.4

SMILES	pIC50 [1]	pIC50 [2]	Ratio IC50 [3]
[Cl-].c1ccc(-c2nn(-c3ccccc3)[n+](-c3ccccc3)n2)cc1 [TETRAZOLIUM RED]	6.52	4.15	236.7
O=[N+]([O-])c1ccc(-n2nc(-c3ccccc3)n[n+]2-c2ccc(I)cc2)cc1.[Cl-] [IODONITROTETRAZOLIUM CHLORIDE]	4.09	4.31	0.6
